The source of these data is ChEMBL document CHEMBL2380310, “Discovery of 7-oxopyrazolo[1,5-a]pyrimidine-6-carboxamides as potent and selective CB(2) cannabinoid receptor inverse agonists” (J Med Chem, 2013).

Experiment [1] concerns the target T1, Cannabinoid receptor 2 (Homo sapiens, UniProt P34972). As to the kind of experiment: Inverse agonist activity at human CB2 receptor expressed in CHO cell membrane assessed as increase in forskolin-stimulated cAMP production by scintillation counting analysis. It counts as functional, cell membranes.
Experiment [2] deals with Cannabinoid receptor 1 (Rattus norvegicus, UniProt P20272). In words: Displacement of [3H]CP-55940 from Sprague-Dawley rat brain CB1 receptor after 90 mins by scintillation counting analysis. The method in brief: (§1)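 Competition with [³H]CP-55,940 (1.0 nM stated in rat CB₁ section; 0.5 nM in general protocol) against 1 nM–10 μM compound, 90 min at 30 °C. GF/C filtration, scintillation counting. Ki via Cheng-Prusoff; mean SEM, n = 4.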

For another experiment, the species on record is Homo sapiens. As to the kind of experiment: Selectivity index, ratio of Ki for human CB1 receptor to Ki for human CB2 receptor.
Experiment [3] addresses T2, Cannabinoid receptor 2 (Rattus norvegicus, UniProt Q9QZN9).
T2 sequence (Q9QZN9 whole entry): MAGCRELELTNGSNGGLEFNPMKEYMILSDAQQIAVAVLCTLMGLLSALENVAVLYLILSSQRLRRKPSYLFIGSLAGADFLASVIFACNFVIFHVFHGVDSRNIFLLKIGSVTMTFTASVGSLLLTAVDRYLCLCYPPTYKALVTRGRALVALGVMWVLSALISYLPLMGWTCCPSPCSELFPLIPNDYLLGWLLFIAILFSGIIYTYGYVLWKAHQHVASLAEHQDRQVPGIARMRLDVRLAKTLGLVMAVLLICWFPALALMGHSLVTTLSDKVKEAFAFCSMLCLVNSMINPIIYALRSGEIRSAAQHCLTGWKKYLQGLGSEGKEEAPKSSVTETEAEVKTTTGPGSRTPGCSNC
In words: Displacement of [3H]CP-55940 from Sprague-Dawley rat spleen CB2 receptor after 60 mins by scintillation counting analysis. The method in brief: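 Competed against 0.5 nM [³H]CP-55,940 using 1 nM–10 μM compound for 60 min at 30 °C. Bound ligand collected on GF/C filters and counted. Ki from IC50 by Cheng-Prusoff; mean SEM of n = 4.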

In experiment [4] the target is T1, Cannabinoid receptor 2. As to the kind of experiment: Displacement of [3H]CP-55940 from human CB2 receptor expressed in CHO cell membrane after 60 mins by scintillation counting analysis. It counts as cell membranes. The method in brief: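 Human CB₂-expressing CHO cell membranes in 50 mM Tris-HCl, 0.5% BSA, 5 mM MgCl₂, 1 mM EDTA, pH 7.4. Binding of 0.5 nM [³H]CP-55,940 competed with 1 nM–10 μM compound for 60 min at 30 °C, then GF/C filtration and scintillation counting. Ki by Cheng-Prusoff from IC50; mean SEM of n = 4.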

Experiment [5] deals with T3, Cannabinoid receptor 1 (Homo sapiens, UniProt P21554). As to the kind of experiment: Displacement of [3H]CP-55940 from human CB1 receptor expressed in CHO cell membrane after 90 mins by scintillation counting analysis. It counts as cell membranes. The method in brief: (§2)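 Membranes from CHO cells stably expressing human CB₁ (G418-maintained), suspended in 50 mM Tris-HCl, 0.5% BSA, 5 mM MgCl₂, 2.5 mM EDTA, pH 7.4. Displacement of 0.5 nM [³H]CP-55,940 by 1 nM–10 μM compound, 90 min, 30 °C. Filtration on GF/C, scintillation counting. Cheng-Prusoff Ki, LIGAND fitting; mean SEM, n = 4.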

For experiment [6], the target named is T1, Cannabinoid receptor 2. In words: Inverse agonist activity at human CB2 receptor expressed in CHO cell membrane assessed as increase in forskolin-stimulated cAMP production at 1 uM by scintillation counting analysis relative to WIN55212-2. Summed up:
(§3)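 Whole hCB₂ CHO cells (1 × 10⁶/assay) in HEPES-buffered saline with glucose, pH 7.4, preincubated 10 min at 37 °C with 0.5 mM Ro 20-1724. Compound at 1 or 10 μM with 1 μM forskolin. Stopped with cold 6% TCA, ether-extracted; cAMP measured by [³H]cAMP competition binding with adrenal binding protein. Expressed as % increase versus WIN 55,212-2 (set −100%); n = 4.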

The target of experiment [7] is T1, Cannabinoid receptor 2. In words: Inverse agonist activity at human CB2 receptor expressed in CHO cell membrane assessed as increase in forskolin-stimulated cAMP production at 10 uM by scintillation counting analysis relative to WIN55212-2. The method in brief: as §3
Experiment [8] has as its target T3, Cannabinoid receptor 1. As to the kind of experiment: Displacement of [3H]CP-55940 from human CB1 receptor expressed in CHO cell membrane at > 10 uM after 90 mins by scintillation counting analysis. It counts as cell membranes. The method in brief: as §2
Experiment [9] deals with Cannabinoid receptor 1 (Rattus norvegicus) (UniProt P20272). As to the kind of experiment: Displacement of [3H]CP-55940 from Sprague-Dawley rat brain CB1 receptor at > 10 uM after 90 mins by scintillation counting analysis. Summed up: as §1
Experiment [10] deals with T1, Cannabinoid receptor 2. In words: Inverse agonist activity at human CB2 receptor expressed in CHO cell membrane assessed as increase in forskolin-stimulated cAMP production at 1 to 10 uM by scintillation counting analysis in presence of WIN55212-2.

The source made the active and inactive calls. No cut-off for these calls is given here.

T1 sequence (P34972 whole entry): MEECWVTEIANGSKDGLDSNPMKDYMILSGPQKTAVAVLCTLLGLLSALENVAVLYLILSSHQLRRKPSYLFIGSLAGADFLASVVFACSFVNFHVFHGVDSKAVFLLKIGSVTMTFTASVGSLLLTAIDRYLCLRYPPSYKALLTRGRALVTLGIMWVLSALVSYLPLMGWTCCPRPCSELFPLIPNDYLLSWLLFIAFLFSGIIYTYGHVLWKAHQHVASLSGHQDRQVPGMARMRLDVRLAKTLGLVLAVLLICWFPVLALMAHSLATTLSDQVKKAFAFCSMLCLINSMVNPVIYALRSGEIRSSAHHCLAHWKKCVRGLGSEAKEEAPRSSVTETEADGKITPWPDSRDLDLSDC
T3 sequence (P21554 whole entry): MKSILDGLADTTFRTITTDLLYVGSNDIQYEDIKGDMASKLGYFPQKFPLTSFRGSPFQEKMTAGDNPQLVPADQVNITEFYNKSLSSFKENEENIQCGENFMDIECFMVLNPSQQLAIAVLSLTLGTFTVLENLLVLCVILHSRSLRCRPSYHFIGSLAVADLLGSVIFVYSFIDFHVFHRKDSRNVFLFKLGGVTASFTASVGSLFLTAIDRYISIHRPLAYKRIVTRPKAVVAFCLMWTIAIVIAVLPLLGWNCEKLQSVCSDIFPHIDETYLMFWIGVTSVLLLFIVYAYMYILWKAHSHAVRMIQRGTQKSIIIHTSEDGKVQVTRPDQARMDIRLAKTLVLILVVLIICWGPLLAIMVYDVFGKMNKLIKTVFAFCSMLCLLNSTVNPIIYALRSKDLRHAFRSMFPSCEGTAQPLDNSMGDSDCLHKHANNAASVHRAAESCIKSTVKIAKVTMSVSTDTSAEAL
Chain of Cannabinoid receptor 1 (Rattus norvegicus, UniProt P20272) (P20272 whole entry): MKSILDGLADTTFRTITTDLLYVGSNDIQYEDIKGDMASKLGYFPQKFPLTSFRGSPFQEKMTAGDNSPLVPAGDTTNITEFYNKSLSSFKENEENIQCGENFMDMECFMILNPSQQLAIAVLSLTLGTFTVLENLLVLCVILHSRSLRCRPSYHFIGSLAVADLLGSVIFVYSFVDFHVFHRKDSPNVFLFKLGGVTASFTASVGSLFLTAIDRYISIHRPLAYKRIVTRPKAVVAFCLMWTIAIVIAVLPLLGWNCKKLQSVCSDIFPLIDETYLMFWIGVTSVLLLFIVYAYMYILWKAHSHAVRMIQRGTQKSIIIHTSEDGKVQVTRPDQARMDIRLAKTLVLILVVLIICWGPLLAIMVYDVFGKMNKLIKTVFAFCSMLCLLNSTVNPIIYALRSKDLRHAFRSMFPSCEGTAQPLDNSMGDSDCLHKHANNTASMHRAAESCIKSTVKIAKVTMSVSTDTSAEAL
Chain of Cannabinoid receptor 1 (Rattus norvegicus) (P20272 whole entry): as above

For the compound `CCCCCn1cc(C(=O)NC2CCCCCC2)c(=O)n2nc(C(C)(C)C)cc12`, the concentration for a half-maximal effect (EC50) at Cannabinoid receptor 2 [1] worked out at 351 nM. The Ki at Cannabinoid receptor 1 [2] turned out to be 650 nM; at Cannabinoid receptor 2 [3] it was 7.52 nM; at Cannabinoid receptor 2 [4], 7.22 nM; at Cannabinoid receptor 1 [5] it was 605 nM. Besides, in the experiment listed under Homo sapiens, the Ratio Ki came to 84. In addition, the Activity at Cannabinoid receptor 2 [6] is 151%; on Cannabinoid receptor 2 [7] it was 213%.

For the compound `CCCCCn1cc(C(=O)NC23CC4CC(CC(C4)C2)C3)c(=O)n2nc(-c3ccccc3)cc12`, the Activity at Cannabinoid receptor 1 [8] was found to be 43%; on Cannabinoid receptor 2 [6], 163%; on Cannabinoid receptor 2 [7], 195%; in experiment [9], 40%. On Cannabinoid receptor 2 [1], the concentration giving a half-maximal response (EC50) came out at 195 nM. For the same compound, the Ki on Cannabinoid receptor 1 [2] was over 10000 nM; at Cannabinoid receptor 2 [3] it was 2.74 nM; at Cannabinoid receptor 2 [4] it was 2.56 nM; on Cannabinoid receptor 1 [5], over 10000 nM. The Ratio Ki in the experiment filed under Homo sapiens is over 3910.

Consider `CCCCCn1cc(C(=O)NC23CC4CC(CC(C4)C2)C3)c(=O)n2nc(-c3cccs3)cc12`, for which the Activity was 26% at Cannabinoid receptor 1 [8], 89% at Cannabinoid receptor 2 [6], 102% at Cannabinoid receptor 2 [7] and 22% in [9]. Besides, the Ki on Cannabinoid receptor 1 [2] was over 10000 nM; at Cannabinoid receptor 2 [3], 7.52 nM; at Cannabinoid receptor 2 [4], 6.24 nM; on Cannabinoid receptor 1 [5] it was over 10000 nM. Besides, the Ratio Ki in the experiment filed under Homo sapiens is over 1600.

With `CCCCCn1cc(C(=O)NC23CC4CC(CC(C4)C2)C3)c(=O)n2nc(-c3ccc(C)s3)cc12`, the Activity on Cannabinoid receptor 1 [8] was 31%; at Cannabinoid receptor 2 [6] it was 38%; at Cannabinoid receptor 2 [7] it was 68%; in experiment [9], 33%. Also, the Ki is over 10000 nM on Cannabinoid receptor 1 [2], 12.2 nM at Cannabinoid receptor 2 [3], 11.6 nM at Cannabinoid receptor 2 [4] and over 10000 nM on Cannabinoid receptor 1 [5]. Further, in the experiment filed under Homo sapiens, the Ratio Ki is over 862.

In the case of `CCCCCn1cc(C(=O)NC23CC4CC(CC(C4)C2)C3)c(=O)n2nc(-c3ccc(Cl)cc3)cc12`, the Activity on Cannabinoid receptor 1 [8] came to 13%; at Cannabinoid receptor 2 [6], 144%; at Cannabinoid receptor 2 [7], 183%; in experiment [9] it was 10%. Moreover, the inhibitory constant (Ki) was over 10000 nM on Cannabinoid receptor 1 [2], 4.21 nM at Cannabinoid receptor 2 [3], 3.88 nM at Cannabinoid receptor 2 [4] and over 10000 nM on Cannabinoid receptor 1 [5]. Also, in the experiment listed under Homo sapiens, the Ratio Ki is over 2580.

On to `CCCCCn1cc(C(=O)NC2CCCCCC2)c(=O)n2nc(-c3ccc(Cl)cc3)cc12`, for which the Activity is 40% at Cannabinoid receptor 1 [8], 121% on Cannabinoid receptor 2 [6], 162% on Cannabinoid receptor 2 [7] and 47% in experiment [9]. Also, the inhibition constant (Ki) at Cannabinoid receptor 1 [2] was over 10000 nM; at Cannabinoid receptor 2 [3] it was 6.53 nM; at Cannabinoid receptor 2 [4] it was 6.31 nM; at Cannabinoid receptor 1 [5], over 10000 nM. For the same compound, in the experiment listed under Homo sapiens, the Ratio Ki is over 1580.

With `CCCCCn1cc(C(=O)NC23CC4CC(CC(C4)C2)C3)c(=O)n2nc(-c3ccccc3Cl)cc12`, the Activity on Cannabinoid receptor 1 [8] was 41%; at Cannabinoid receptor 2 [6] it was 114%; on Cannabinoid receptor 2 [7], 136%; in experiment [9] it was 48%. In addition, the inhibition constant Ki on Cannabinoid receptor 1 [2] was over 10000 nM; at Cannabinoid receptor 2 [3], 6.32 nM; at Cannabinoid receptor 2 [4] it was 6.21 nM; at Cannabinoid receptor 1 [5] it was over 10000 nM. In addition, in the experiment filed under Homo sapiens, the Ratio Ki is over 1610.

Take `CCCCCn1cc(C(=O)NC23CC4CC(CC(C4)C2)C3)c(=O)n2nc(-c3ccco3)cc12`: the Activity is 34% at Cannabinoid receptor 1 [8], 107% on Cannabinoid receptor 2 [6], 124% at Cannabinoid receptor 2 [7] and 40% in experiment [9]. In addition, the Ki at Cannabinoid receptor 1 [2] is over 10000 nM; at Cannabinoid receptor 2 [3], 5.14 nM; at Cannabinoid receptor 2 [4] it was 4.92 nM; on Cannabinoid receptor 1 [5] it was over 10000 nM. For the same compound, the Ratio Ki in the experiment filed under Homo sapiens was over 2030.

In the case of `CCCCCn1cc(C(=O)NC23CC4CC(CC(C4)C2)C3)c(=O)n2nc(-c3ccc(C)cc3)cc12`, the Activity on Cannabinoid receptor 1 [8] came out at 38%; on Cannabinoid receptor 2 [6], 138%; at Cannabinoid receptor 2 [7], 168%; in experiment [9] it was 45%. In addition, the inhibitory constant (Ki) is over 10000 nM at Cannabinoid receptor 1 [2], 3.82 nM on Cannabinoid receptor 2 [3], 3.41 nM at Cannabinoid receptor 2 [4] and over 10000 nM on Cannabinoid receptor 1 [5]. The Ratio Ki in the experiment filed under Homo sapiens was over 2930.

Take `CCCCCn1cc(C(=O)NC23CC4CC(CC(C4)C2)C3)c(=O)n2nc(CC)cc12`: the EC50 on Cannabinoid receptor 2 [1] came to 95 nM. Also, the Ki at Cannabinoid receptor 1 [2] is 150 nM; at Cannabinoid receptor 2 [3] it was 0.96 nM; on Cannabinoid receptor 2 [4], 0.84 nM; at Cannabinoid receptor 1 [5] it was 120 nM. The Ratio Ki in the experiment filed under Homo sapiens was 143. The Activity at Cannabinoid receptor 2 [6] was determined as 173%; at Cannabinoid receptor 2 [7] it was 243%. In addition, the outcome at Cannabinoid receptor 2 [10] was Active.

Take `CCCCCn1cc(C(=O)NC2CCCCCC2)c(=O)n2nc(-c3ccccc3C)cc12`: the Activity was 34% on Cannabinoid receptor 1 [8], 107% at Cannabinoid receptor 2 [6], 125% on Cannabinoid receptor 2 [7] and 45% in experiment [9]. For the same compound, the inhibition constant (Ki) on Cannabinoid receptor 1 [2] was over 10000 nM; on Cannabinoid receptor 2 [3], 9.53 nM; on Cannabinoid receptor 2 [4], 8.93 nM; at Cannabinoid receptor 1 [5] it was over 10000 nM. Besides, the Ratio Ki in the experiment listed under Homo sapiens is over 1120.

As to `CCCCCn1cc(C(=O)NC23CC4CC(CC(C4)C2)C3)c(=O)n2nc(C)c(-c3ccc(OC)cc3)c12`, the Activity on Cannabinoid receptor 1 [8] came out at 4%; on Cannabinoid receptor 2 [6] it was 36%; on Cannabinoid receptor 2 [7] it was 60%; in [9], 5%. Besides, the Ki at Cannabinoid receptor 1 [2] is over 10000 nM; on Cannabinoid receptor 2 [3] it was 434 nM; at Cannabinoid receptor 2 [4], 350 nM; on Cannabinoid receptor 1 [5] it was over 10000 nM. In addition, the Ratio Ki in the experiment listed under Homo sapiens is over 28.
